Columns and labels:
[1] = target: T1, 5-hydroxytryptamine receptor 1A (Rattus norvegicus, UniProt P19327); experiment: Affinity pKi for 5-hydroxytryptamine 1A receptor was measured in rat cortex homogenates.; type: tissue-based
T1 sequence (P19327 whole entry): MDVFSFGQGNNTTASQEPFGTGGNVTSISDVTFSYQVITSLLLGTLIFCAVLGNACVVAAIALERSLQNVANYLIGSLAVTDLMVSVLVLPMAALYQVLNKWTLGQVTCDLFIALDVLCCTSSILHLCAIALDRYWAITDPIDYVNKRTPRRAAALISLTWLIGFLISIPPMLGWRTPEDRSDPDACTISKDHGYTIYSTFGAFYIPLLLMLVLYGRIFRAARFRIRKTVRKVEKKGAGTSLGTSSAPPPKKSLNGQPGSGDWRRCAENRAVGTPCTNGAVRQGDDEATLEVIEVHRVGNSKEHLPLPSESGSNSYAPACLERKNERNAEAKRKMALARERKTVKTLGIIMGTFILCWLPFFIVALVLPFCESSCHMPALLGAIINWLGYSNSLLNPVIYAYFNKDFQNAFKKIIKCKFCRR
Outline: (§1)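 Competition binding with rat cortex homogenate: radioligand near its KD plus a wide range of test drug concentrations in duplicate, 30 min at 27 °C. Buffer 50 mM TRIS-HCl, 5 mM CaCl₂, 0.1% (w/v) ascorbate, 10 mM pargyline. Nonspecific binding defined with excess cold 5HT. Rapid filtration with ice-cold buffer wash, liquid scintillation count. pKi is the mean of at least three estimates.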

[2] = target: 5-hydroxytryptamine receptor 2A (Rattus norvegicus, UniProt P14842); experiment: Affinity pKi for 5-hydroxytryptamine 2A receptor was measured in rat cortex homogenates; type: tissue-based; outline: as §1
[3] = Half life of compound was determined in mouse plasma; type: ADME, organism-based
[4] = target: T2, Adrenergic receptor alpha-2 (Rattus norvegicus, UniProt P22086+P19328+P22909); experiment: Affinity pKi for Alpha-2 adrenergic receptor was measured in rat cortex homogenates.; type: tissue-based; outline: as §1
T2 sequence (P22086 whole entry): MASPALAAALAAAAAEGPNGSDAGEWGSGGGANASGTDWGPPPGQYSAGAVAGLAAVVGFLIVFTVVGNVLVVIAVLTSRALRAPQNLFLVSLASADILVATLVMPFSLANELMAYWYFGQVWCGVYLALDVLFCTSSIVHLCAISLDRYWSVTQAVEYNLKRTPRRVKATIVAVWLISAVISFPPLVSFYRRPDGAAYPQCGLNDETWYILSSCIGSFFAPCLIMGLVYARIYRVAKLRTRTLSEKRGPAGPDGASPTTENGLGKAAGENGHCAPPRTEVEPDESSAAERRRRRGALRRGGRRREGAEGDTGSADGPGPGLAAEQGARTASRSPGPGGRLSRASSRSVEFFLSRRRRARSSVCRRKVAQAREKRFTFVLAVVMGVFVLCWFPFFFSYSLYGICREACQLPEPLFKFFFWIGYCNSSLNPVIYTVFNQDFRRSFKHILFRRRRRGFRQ
T2 sequence (P19328 whole entry): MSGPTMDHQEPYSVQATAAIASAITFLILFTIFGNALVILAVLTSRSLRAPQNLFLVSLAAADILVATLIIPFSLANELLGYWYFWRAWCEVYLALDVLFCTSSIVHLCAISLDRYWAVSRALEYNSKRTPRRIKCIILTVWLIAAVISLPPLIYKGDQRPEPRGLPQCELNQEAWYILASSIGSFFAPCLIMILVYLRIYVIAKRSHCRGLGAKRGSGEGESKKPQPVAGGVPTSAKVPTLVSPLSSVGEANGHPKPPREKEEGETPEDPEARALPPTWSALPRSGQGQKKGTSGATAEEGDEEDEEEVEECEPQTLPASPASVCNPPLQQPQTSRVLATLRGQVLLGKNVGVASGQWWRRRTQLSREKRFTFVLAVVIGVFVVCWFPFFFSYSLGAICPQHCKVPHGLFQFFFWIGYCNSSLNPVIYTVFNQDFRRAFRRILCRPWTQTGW
T2 sequence (P22909 whole entry): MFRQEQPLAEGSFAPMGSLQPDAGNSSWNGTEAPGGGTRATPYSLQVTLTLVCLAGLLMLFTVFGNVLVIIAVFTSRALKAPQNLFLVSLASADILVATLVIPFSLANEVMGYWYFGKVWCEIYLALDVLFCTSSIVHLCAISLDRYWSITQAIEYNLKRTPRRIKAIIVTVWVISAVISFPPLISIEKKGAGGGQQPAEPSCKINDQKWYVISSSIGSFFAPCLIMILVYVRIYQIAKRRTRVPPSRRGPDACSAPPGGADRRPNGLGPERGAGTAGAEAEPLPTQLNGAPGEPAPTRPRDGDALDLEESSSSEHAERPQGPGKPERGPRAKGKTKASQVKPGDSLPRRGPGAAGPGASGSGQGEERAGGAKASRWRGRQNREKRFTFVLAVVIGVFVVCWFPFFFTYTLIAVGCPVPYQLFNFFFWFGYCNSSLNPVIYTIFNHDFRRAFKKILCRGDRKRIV

[5] = target: Adrenergic receptor alpha-2 (Homo sapiens) (UniProt P08913+P18825+P18089); experiment: The dissociation equilibrium constant (pKB=-log KB) of compound was determined against the Alpha-2 adrenergic receptor; type: protein assay; settings: Oryctolagus cuniculus
[6] = target: D(1A) dopamine receptor (Rattus norvegicus, UniProt P18901); experiment: Affinity pKi for Dopamine receptor D1 was measured in rat cortex homogenates.; type: tissue-based; outline: as §1
[7] = target: Histamine H1 receptor (Homo sapiens) (UniProt P35367); experiment: The dissociation equilibrium constant (pKB=-log KB) of compound was determined against the Histamine H1 receptor in the rabbit thoracic aorta; type: tissue-based; settings: Oryctolagus cuniculus, target entry is the homologue from another species
[8] = The dissociation equilibrium constant (pKB=-log KB) of compound was determined against the Muscarinic acetylcholine receptor M3 in the guinea pig trachea.; settings: Cavia porcellus

5-hydroxytryptamine receptor 2A, sequence (P14842 whole entry): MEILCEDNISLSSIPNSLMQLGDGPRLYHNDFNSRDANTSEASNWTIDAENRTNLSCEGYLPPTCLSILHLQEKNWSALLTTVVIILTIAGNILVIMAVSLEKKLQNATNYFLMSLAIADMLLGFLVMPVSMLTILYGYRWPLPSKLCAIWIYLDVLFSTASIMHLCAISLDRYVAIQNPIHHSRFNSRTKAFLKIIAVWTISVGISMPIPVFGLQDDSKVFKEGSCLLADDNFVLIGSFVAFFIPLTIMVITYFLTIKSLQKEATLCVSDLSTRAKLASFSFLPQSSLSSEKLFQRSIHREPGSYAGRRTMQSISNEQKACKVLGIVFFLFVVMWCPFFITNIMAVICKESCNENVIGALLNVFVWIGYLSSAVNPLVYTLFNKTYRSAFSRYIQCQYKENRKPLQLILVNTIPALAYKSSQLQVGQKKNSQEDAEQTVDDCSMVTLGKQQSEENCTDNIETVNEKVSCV
D(1A) dopamine receptor, sequence (P18901 whole entry): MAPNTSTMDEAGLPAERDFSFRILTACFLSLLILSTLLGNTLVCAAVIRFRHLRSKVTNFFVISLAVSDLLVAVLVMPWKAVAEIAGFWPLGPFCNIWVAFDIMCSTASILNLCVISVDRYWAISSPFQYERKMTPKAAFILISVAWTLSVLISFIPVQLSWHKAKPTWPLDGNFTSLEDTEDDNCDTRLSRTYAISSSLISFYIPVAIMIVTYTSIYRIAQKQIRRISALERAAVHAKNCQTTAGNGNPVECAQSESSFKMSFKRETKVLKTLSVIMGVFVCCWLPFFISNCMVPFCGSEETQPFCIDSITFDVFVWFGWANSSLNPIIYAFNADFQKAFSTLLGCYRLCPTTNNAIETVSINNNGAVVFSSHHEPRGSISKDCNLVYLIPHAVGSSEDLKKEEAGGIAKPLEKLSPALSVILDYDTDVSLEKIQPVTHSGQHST
Histamine H1 receptor (Homo sapiens), sequence (P35367 whole entry): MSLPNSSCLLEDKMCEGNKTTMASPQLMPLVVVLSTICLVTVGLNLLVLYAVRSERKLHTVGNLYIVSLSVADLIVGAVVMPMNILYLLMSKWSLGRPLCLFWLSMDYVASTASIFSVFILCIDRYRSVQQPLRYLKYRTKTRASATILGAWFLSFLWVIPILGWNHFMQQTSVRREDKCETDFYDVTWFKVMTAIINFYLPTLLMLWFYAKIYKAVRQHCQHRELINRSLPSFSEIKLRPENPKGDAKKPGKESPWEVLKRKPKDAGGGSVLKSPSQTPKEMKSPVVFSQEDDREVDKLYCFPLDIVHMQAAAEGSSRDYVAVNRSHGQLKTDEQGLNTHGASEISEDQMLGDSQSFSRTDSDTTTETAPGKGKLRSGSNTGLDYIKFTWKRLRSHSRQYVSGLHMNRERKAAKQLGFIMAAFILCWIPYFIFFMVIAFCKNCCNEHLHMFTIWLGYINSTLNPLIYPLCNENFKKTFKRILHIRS

Ki [1]: 9.33 µM | Ki [2]: 7.94 µM | half-life [3]: 12 min | Log Ki [4]: -5.25 | pKB [5]: < 5 | Ki [6]: 32.4 µM | pKB [7]: < 5 | pKB [8]: < 5
SMILES: CCOC(=O)c1[nH]c2ccc(CCN3C(=O)CNC3=O)cc2c1CCN(C)C

Reference: ChEMBL document CHEMBL1130209, “A novel series of 2,5-substituted tryptamine derivatives as vascular 5HT1B/1D receptor antagonists” (J Med Chem, 1997)
